Three compounds from ChEMBL document CHEMBL3580617, “Discovery of Benzimidazole CYP11B2 Inhibitors with in Vivo Activity in Rhesus Monkeys” (ACS Med Chem Lett, 2015) can be followed below.

pIC50: −log10 of the molar value. Active and inactive are the calls of the source. The calls are words filed in the database; no cut-off is given here.

Data set [1] relates to Rhesus monkey. Particulars: Macaca mulatta; 1 mg/kg.
Data set [2] addresses T1, Steroid 17-alpha-hydroxylase/17,20 lyase (Homo sapiens, UniProt P05093).
T1 sequence (P05093 whole entry): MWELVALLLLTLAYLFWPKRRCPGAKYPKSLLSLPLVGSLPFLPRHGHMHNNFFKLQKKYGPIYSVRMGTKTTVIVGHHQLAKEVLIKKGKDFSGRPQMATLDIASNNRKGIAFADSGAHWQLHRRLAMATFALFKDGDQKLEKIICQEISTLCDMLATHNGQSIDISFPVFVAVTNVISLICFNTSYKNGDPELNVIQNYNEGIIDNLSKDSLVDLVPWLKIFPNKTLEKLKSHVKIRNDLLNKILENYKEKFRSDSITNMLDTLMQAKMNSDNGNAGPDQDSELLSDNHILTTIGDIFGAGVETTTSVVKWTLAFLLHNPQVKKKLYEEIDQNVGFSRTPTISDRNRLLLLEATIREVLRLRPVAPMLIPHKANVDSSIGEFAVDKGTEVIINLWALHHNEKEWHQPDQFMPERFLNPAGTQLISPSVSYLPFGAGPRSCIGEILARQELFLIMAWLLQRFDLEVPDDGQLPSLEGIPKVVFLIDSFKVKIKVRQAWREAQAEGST
Nature of the data set: Inhibition of human CYP17 expressed in COS7 cells incubated for 1 hr before 17-hydroxypregnenolone substrate addition by EIA method. The data set is classed as cell-based, COS-7.

For a further data set, the target named is T2, Aromatase (Homo sapiens, UniProt P11511).
T2 sequence (P11511 whole entry): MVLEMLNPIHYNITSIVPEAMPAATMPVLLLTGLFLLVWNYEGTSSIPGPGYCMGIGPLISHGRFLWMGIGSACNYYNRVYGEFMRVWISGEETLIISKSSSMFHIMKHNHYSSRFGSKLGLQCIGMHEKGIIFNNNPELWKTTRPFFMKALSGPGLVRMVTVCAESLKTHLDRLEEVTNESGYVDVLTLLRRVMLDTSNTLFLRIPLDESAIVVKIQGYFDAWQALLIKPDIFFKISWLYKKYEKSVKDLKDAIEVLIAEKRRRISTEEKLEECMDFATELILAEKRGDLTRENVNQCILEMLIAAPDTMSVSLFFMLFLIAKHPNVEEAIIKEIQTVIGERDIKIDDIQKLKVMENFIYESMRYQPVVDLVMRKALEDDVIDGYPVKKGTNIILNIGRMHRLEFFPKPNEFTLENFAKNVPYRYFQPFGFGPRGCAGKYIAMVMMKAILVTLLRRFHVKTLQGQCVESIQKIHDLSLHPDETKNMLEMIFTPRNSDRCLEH
Description: Inhibition of CYP19 (unknown origin) using MFC substrate incubated for 30 mins.

The species named for data set [3] is Homo sapiens. Nature of the data set: Selectivity index, ratio of IC50 for human CYP11B1 to IC50 for human CYP11B2. In a few lines:
(§1)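 Human CYP11B2 and CYP11B1 inhibition was tested in cell-based assays. Selectivity was taken as the hCYP11B1 IC50 divided by the hCYP11B2 IC50.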

The nature of data set [4]: Fraction unbound in rat plasma at […] incubated for 4 hrs by equilibrium dialysis and LC/MS method. The data set is classed as ADME, cell-free. In general terms: In equilibrium dialysis only unbound substance equilibrates across the membrane.
A short description of data set [5]: Intrinsic clearance in rat liver microsomes at […] incubated for 10 mins before NADPH addition by LC/MS method. Format: ADME. Particulars: read-out: CLH.
Data set [6] in a line: Oral bioavailability in Sprague-Dawley rat at 2 mg/kg by LC-MS/MS method. The data set is classed as ADME, organism-based. Particulars: in vivo. In a few lines:
(§2)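 In the rat pharmacokinetic study, AUC was normalized for dose (μM·h·kg/mg), plasma clearance was expressed in mL/min/kg, and oral bioavailability was calculated.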

A further data set deals with Rattus norvegicus. Description: Dose normalized AUC in Sprague-Dawley rat at 2 mg/kg, po or 1 mg/kg, iv by LC-MS/MS method. To be noted: in vivo. Format: ADME, organism-based. In a few lines:
as §2

Data set [7] can be described thus: Plasma clearance in Sprague-Dawley rat at 2 mg/kg, po or 1 mg/kg, iv by LC-MS/MS method. Format: ADME, organism-based. In a few lines: as §2
The next data set deals with T3, Steroid 21-hydroxylase (Homo sapiens, UniProt P08686).
T3 sequence (P08686 whole entry): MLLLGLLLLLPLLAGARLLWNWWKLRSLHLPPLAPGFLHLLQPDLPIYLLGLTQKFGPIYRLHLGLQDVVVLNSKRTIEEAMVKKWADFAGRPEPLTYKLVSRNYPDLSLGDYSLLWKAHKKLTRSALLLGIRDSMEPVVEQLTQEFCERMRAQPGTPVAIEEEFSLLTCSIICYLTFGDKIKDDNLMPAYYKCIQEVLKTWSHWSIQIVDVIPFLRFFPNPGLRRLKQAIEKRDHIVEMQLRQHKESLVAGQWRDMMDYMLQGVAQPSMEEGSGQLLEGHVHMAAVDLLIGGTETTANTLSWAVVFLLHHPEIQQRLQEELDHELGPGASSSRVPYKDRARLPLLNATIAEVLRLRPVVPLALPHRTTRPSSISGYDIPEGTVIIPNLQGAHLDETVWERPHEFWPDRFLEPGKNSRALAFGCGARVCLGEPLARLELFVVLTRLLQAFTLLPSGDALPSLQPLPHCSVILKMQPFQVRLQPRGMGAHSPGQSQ
Nature of the data set: Inhibition of human CYP21 expressed in COS7 cells incubated for 1 hr before […] substrate addition by HTRF-based assay. The data set is classed as cell-based, COS-7. In general terms: Time-resolved FRET reads energy transfer from a long-lived donor to a nearby acceptor.

A further data set addresses Cytochrome P450 3A4 (Homo sapiens, UniProt P08684). Description: Inhibition of CYP3A4 (unknown origin). The data set is classed as ADME.
For the next data set, the target named is Cytochrome P450 2C9 (Homo sapiens, UniProt P11712). Description: Inhibition of CYP2C9 (unknown origin). Format: ADME.
A further data set has as its target Cytochrome P450 2D6 (Homo sapiens, UniProt P10635). Nature of the data set: Inhibition of CYP2D6 (unknown origin). Format: ADME.
The species entered for data set [8] is Homo sapiens. Description: Selectivity index, ratio of IC50 for CYP19 (unknown origin) to IC50 for human CYP11B2.
Another data set relates to V79. Description: Inhibition of rhesus monkey CYP11B2 expressed in V79 cells incubated for 1 hr before 11-deoxycorticosterone substrate addition by HTRF-based assay. The data set is classed as cell-based. To be noted: Macaca mulatta.
Data set [9] concerns the target T4, Cytochrome P450 11B2, mitochondrial (Rattus norvegicus, UniProt P30099).
T4 sequence (P30099 whole entry): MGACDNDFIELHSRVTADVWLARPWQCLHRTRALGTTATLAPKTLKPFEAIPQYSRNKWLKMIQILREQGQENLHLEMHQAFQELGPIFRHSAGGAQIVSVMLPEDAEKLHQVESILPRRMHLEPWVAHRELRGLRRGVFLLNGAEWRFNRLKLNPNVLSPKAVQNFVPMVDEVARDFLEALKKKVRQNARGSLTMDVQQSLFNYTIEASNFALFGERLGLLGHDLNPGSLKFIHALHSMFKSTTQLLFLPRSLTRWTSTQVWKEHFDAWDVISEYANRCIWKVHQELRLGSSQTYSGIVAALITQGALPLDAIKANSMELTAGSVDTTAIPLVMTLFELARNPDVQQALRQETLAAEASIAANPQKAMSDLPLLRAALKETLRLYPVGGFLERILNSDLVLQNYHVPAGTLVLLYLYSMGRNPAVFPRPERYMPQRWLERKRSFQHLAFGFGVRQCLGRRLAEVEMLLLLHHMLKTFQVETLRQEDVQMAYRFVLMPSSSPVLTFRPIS
Nature of the data set: Inhibition of rat CYP11B2 expressed in V79 cells incubated for 1 hr before 11-deoxycorticosterone substrate addition by HTRF-based assay. Format: cell-based. To be noted: v79, 1 h.

In data set [10] the target is T5, Cytochrome P450 11B2, mitochondrial (Homo sapiens, UniProt P19099).
T5 sequence (P19099 whole entry): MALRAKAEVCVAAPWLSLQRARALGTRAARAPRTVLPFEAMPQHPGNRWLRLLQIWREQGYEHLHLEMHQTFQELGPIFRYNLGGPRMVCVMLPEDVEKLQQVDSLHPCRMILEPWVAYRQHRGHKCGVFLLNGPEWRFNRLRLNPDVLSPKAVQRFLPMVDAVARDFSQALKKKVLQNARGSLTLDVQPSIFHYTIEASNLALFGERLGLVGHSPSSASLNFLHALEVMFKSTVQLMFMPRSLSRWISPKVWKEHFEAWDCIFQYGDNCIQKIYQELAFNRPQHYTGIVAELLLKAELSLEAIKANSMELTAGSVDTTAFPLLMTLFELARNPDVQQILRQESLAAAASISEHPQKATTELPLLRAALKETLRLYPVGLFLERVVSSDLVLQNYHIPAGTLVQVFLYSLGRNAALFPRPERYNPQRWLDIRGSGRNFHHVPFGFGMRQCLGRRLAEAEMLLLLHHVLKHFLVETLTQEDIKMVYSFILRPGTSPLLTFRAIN
Nature of the data set: Inhibition of human CYP11B2 expressed in V79 cells incubated for 1 hr before 11-deoxycorticosterone substrate addition by HTRF-based assay. The data set is classed as cell-based. An outline of the steps:
as §1

Data set [11] deals with T6, Cytochrome P450 11B1, mitochondrial (Homo sapiens, UniProt P15538).
T6 sequence (P15538 whole entry): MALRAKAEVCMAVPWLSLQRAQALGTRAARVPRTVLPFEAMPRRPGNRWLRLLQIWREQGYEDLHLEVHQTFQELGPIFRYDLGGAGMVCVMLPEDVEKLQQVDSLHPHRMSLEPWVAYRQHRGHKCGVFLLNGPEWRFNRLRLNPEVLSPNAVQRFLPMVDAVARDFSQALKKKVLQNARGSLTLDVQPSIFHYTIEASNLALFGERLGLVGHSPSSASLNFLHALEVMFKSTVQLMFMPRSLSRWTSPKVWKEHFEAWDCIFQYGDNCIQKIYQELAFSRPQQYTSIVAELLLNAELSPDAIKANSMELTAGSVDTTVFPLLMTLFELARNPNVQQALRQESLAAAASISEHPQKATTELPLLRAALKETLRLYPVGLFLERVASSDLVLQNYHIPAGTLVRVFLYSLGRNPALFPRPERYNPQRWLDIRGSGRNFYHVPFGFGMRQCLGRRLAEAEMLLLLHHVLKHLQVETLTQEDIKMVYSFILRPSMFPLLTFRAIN
Nature of the data set: Inhibition of human CYP11B1 expressed in V79 cells incubated for 1 hr before 11-deoxycortisol substrate addition by HTRF-based assay. Format: cell-based. In a few lines: as §1

The species named for data set [12] is Homo sapiens. Description: Selectivity index, ratio of IC50 for CYP3A4 (unknown origin) to IC50 for human CYP11B2.
The species entered for data set [13] is Homo sapiens. Description: Selectivity index, ratio of IC50 for CYP2C9 (unknown origin) to IC50 for human CYP11B2.
For data set [14], the species on record is Homo sapiens. Nature of the data set: Selectivity index, ratio of IC50 for CYP2D6 (unknown origin) to IC50 for human CYP11B2.
Data set [15] is described as follows: Intrinsic clearance in rhesus monkey liver microsomes at […] incubated for 10 mins before NADPH addition by LC/MS method. The data set is classed as ADME, Macaca mulatta. To be noted: read-out: CLH. A general note: Microsomes from liver hold many membrane-bound enzymes, among them those of drug oxidation.
A short description of data set [16]: Oral bioavailability in rhesus monkey at 1 mg/kg by LC-MS/MS method. Particulars: in vivo. Format: ADME, organism-based, Macaca mulatta.
Data set [17] has as its system Rhesus monkey. Description: Dose normalized AUC in rhesus monkey at 1 mg/kg, po or 0.5 mg/kg, iv by LC-MS/MS method. Particulars: in vivo. The data set is classed as ADME, organism-based, Macaca mulatta.
Data set [18] is described as follows: Plasma clearance in rhesus monkey at 1 mg/kg, po or 0.5 mg/kg, iv by LC-MS/MS method. Format: ADME, organism-based, Macaca mulatta.

Cytochrome P450 3A4, sequence (P08684 whole entry): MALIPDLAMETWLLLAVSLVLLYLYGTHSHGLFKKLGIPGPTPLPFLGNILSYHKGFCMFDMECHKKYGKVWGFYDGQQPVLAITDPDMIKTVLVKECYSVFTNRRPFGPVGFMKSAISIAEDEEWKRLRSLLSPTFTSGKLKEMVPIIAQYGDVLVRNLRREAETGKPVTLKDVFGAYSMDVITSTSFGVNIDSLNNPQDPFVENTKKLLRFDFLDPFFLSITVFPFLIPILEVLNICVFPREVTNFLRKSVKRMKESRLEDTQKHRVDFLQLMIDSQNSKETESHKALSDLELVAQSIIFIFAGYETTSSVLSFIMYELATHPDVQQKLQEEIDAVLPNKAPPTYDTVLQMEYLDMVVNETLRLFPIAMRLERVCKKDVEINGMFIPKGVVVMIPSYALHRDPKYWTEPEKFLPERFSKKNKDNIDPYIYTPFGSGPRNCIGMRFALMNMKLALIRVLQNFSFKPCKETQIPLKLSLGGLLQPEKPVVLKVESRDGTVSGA
Cytochrome P450 2D6, sequence (P10635 whole entry): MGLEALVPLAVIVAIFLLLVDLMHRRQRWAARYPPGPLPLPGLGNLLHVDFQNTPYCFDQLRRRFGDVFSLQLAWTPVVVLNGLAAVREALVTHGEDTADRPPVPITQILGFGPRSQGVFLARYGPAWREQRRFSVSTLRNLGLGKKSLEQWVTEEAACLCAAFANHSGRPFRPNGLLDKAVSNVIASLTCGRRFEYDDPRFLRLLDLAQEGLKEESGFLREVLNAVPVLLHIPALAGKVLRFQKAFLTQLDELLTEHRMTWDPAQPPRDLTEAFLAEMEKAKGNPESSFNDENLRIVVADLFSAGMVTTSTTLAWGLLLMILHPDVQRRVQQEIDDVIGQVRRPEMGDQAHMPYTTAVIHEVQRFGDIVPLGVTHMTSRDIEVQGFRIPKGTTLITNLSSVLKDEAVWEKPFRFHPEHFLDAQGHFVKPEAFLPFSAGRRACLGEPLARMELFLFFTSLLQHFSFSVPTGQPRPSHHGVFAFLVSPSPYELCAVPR
Cytochrome P450 2C9, sequence (P11712 whole entry): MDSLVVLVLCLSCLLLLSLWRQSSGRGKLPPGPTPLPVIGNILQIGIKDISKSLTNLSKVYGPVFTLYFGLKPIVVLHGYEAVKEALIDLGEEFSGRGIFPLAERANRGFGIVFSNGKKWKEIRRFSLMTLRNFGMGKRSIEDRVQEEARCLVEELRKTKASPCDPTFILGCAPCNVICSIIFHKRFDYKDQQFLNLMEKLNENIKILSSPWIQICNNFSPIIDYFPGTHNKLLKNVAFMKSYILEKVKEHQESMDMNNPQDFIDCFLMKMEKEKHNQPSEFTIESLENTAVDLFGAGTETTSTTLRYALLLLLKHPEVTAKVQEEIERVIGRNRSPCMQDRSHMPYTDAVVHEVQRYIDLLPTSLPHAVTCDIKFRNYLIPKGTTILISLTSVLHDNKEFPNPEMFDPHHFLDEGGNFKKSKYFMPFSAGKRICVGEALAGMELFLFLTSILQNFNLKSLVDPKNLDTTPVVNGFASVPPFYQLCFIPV

In the case of `N#Cc1ccc(C2CCCc3cncn32)cc1` (stereo unspecified), in the data set with Rhesus monkey [1], the inhibition entry is “Active”.
As for `CC(C)(O)c1cncc(-c2nc3cc(F)c(F)cc3n2C2CC2)c1`, the pIC50 in data set [2] was less than 5.00; at Aromatase, 5.90; at Steroid 21-hydroxylase, less than 5.00; on Cytochrome P450 3A4, less than 4.30. Moreover, the Ratio IC50 was 140 in the data set listed under Homo sapiens [3] and 500 in the data set filed under Homo sapiens [8]. The fraction unbound at 4 h in [4] worked out at 0.14. For the same compound, the CLint scaled in data set [5] is less than 20 mL/min/kg. The bioavailability in data set [6] came to 94%. Besides, in the data set on Rattus norvegicus, the AUC/dose amounted to 6.55 µM·kg·h/mg. The clearance in data set [7] is 7 mL/min/kg. Besides, the “inhibition (INH)” value (on Cytochrome P450 2C9; at Cytochrome P450 2D6; in data set [9]) was “Not Active” in each case. The inhibition result in the data set with V79 was “Active”.
Turning to `Cc1c(F)cncc1-c1nc2cc(F)c(F)cc2n1C1CC1`, the negative logarithm of the IC50 (pIC50) in [2] was less than 5.00; in [10], 9.30; in [11], 6.59; against Steroid 21-hydroxylase it was less than 5.00; against Cytochrome P450 3A4, 5.08. For the same compound, the Ratio IC50 is 553 in the data set filed under Homo sapiens [3], greater than 1000 in the data set filed under Homo sapiens [12], greater than 1000 in the data set listed under Homo sapiens [13] and greater than 1000 in the data set listed under Homo sapiens [14]. Further, in [15], the CLint scaled was less than 20 mL/min/kg. The bioavailability in data set [16] was 88%. The compound also gave an AUC/dose in the data set on Rhesus monkey [17] of 2.49 µM·kg·h/mg. In addition, in data set [18], the clearance was found to be 19 mL/min/kg. In addition, in the data set on V79, the inhibition result is “Active”. The “inhibition (INH)” value in [9] was “Not Active”.

For orientation: pIC50 means the negative decadic logarithm of the IC50, by convention in mol/L. What is called fraction unbound is the share of the substance not bound to proteins or other matrix. As a reminder, the bioavailability is dose-corrected exposure relative to a reference, in per cent.
